≈ marks a conversion by molar mass, not a printed value.
Key:
Escherichia coli [1] = assay: Antibacterial activity against Escherichia coli JM109 by microdilution method; type: functional
Outline: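 Microdilution β-lactam susceptibility in E. coli JM109, the host strain for recombinant plasmids such as the pHSG396-based blaKHM-1 clone.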

Citrobacter freundii [2] = assay: Antibacterial activity against Citrobacter freundii KHM243 clinical isolate by microdilution method; type: functional
Escherichia coli [3] = assay: Antibacterial activity against Escherichia coli JM109 harboring recombinant pKHM-1 by microdilution method; type: functional
Escherichia coli [4] = assay: Ratio of Kcat to Km for Escherichia coli JM109 harboring recombinant pKHM-1 Beta-lactamase KHM-1 assessed as compound hydrolysis by UV-visible spectrophotometry
Outline: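 KHM-1 was purified from E. coli JM109(pKHM-1) on HiTrap Q and Superdex 200 columns, with fractions tracked by 100 μM nitrocefin hydrolysis. Protein was measured by BCA. Hydrolysis was followed spectrophotometrically in 50 mM phosphate pH 7.0 at 25°C under initial-rate conditions. Km and kcat came from Lineweaver-Burk plots as means of three independent experiments, and kcat/Km was calculated from them.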

Escherichia coli [5] = conditions: JM109
Escherichia coli [6] = assay: Antibacterial activity against Escherichia coli K-12 W1895 by microdilution method; type: functional
Outline: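 Microdilution β-lactam MICs in E. coli K-12 W1895, the conjugation recipient. Transconjugants carrying the natural blaKHM-1 plasmid were selected on Penassay agar with rifampin (200 μg/ml) and moxalactam (16 μg/ml).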

Escherichia coli [7] = assay: Antibacterial activity against Escherichia coli K-12 W1895 transconjugant harboring pCF243 by microdilution method; type: functional
Citrobacter freundii [8] = assay: Antibacterial activity against Citrobacter freundii KHM243 clinical isolate by microdilution method in presence of clavulanic acid; type: functional
Outline: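 Broth microdilution MICs of β-lactams against the C. freundii KHM243 urinary isolate. Clavulanic acid was combined with ticarcillin at a fixed 15:1 ticarcillin-to-clavulanate ratio.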

Escherichia coli [9] = assay: Antibacterial activity against Escherichia coli K-12 W1895 by microdilution method in presence of clavulanic acid; type: functional
Outline: (§1)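 Broth microdilution MICs of β-lactams. Clavulanic acid was tested combined with ticarcillin at a fixed 15:1 ticarcillin:clavulanic acid ratio.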

Escherichia coli [10] = assay: Antibacterial activity against Escherichia coli K-12 W1895 transconjugant harboring pCF243 by microdilution method in presence of clavulanic acid; type: functional; outline: as §1
Escherichia coli [11] = assay: Antibacterial activity against Escherichia coli JM109 by microdilution method in presence of clavulanic acid; type: functional
Outline: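 Broth microdilution susceptibility of E. coli JM109, the host strain for pHSG396-based recombinant plasmids. Ticarcillin was tested with clavulanic acid at a fixed ticarcillin:clavulanic acid ratio of 15:1.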

Escherichia coli [12] = assay: Antibacterial activity against Escherichia coli JM109 harboring recombinant pKHM-1 by microdilution method in presence of clavulanic acid; type: functional; outline: as §1
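For Km in this document: Beta-lactamase KHM-1 expressed in Escherichia coli JM109 carrying recombinant pKHM-1, hydrolysis of substrate followed by UV-visible spectrophotometry.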

| SMILES | MIC (Escherichia coli [1]) [µg/mL] | MIC (Citrobacter freundii [2]) [µg/mL] | MIC (Escherichia coli [3]) [µg/mL] | kcat/Km (Escherichia coli [4]) | Km (Escherichia coli [5]) [µM] | kcat (Escherichia coli [5]) [s⁻¹] | MIC (Escherichia coli [6]) [µg/mL] | MIC (Escherichia coli [7]) [µg/mL] | MIC (Citrobacter freundii [8]) [µg/mL] | MIC (Escherichia coli [9]) [µg/mL] | MIC (Escherichia coli [10]) [µg/mL] | MIC (Escherichia coli [11]) [µg/mL] | MIC (Escherichia coli [12]) [µg/mL] |
| --- | --- | --- | --- | --- | --- | --- | --- | --- | --- | --- | --- | --- | --- |
| CO[C@@]1(NC(=O)Cc2cccs2)C(=O)N2C(C(=O)O)=C(COC(N)=O)CS[C@@H]21 [CEFOXITIN] | 8 (≈ 18.7 µM) | 512 (≈ 1200 µM) | > 512 | 1.4 ×10⁷ /M/s | 81 | 1180 | 8 (≈ 18.7 µM) | > 512 | – | – | – | – | – |
| CO/N=C(\C(=O)N[C@@H]1C(=O)N2C(C(=O)[O-])=C(C[n+]3ccn4ncccc43)CS[C@H]12)c1nsc(N)n1 [CEFOZOPRAN] | 0.008 (≈ 0.0155 µM) | 16 (≈ 31 µM) | 64 | – | – | – | 0.016 (≈ 0.031 µM) | 256 (≈ 497 µM) | – | – | – | – | – |
| CC(C)(O/N=C(\C(=O)N[C@@H]1C(=O)N2C(C(=O)[O-])=C(C[n+]3ccccc3)CS[C@H]12)c1csc(N)n1)C(=O)O [CEFTAZIDIME] | 0.063 (≈ 0.115 µM) | > 512 | > 512 | 1.5 ×10⁷ /M/s | 8 | 118 | 0.125 (≈ 0.229 µM) | > 512 | – | – | – | – | – |
| CO/N=C(\C(=O)N[C@@H]1C(=O)N2C(C(=O)O)=C(COC(N)=O)CS[C@H]12)c1ccco1 [CEFUROXIME] | 8 (≈ 18.9 µM) | > 512 | > 512 | – | – | – | 2 (≈ 4.71 µM) | > 512 | – | – | – | – | – |
| O=C(Cc1cccs1)N[C@@H]1C(=O)N2C(C(=O)[O-])=C(C[n+]3ccccc3)CS[C@H]12 [CEPHALORIDINE] | 1 (≈ 2.41 µM) | 512 (≈ 1230 µM) | 64 | 1.6 ×10⁸ /M/s | 4.4 | 686 | 2 (≈ 4.81 µM) | 128 (≈ 308 µM) | – | – | – | – | – |
| CO[C@@]1(NC(=O)CSC(F)F)C(=O)N2C(C(=O)O)=C(CSc3nnnn3CCO)CO[C@@H]21 [FLOMOXEF] | 0.031 (≈ 0.0624 µM) | 64 (≈ 129 µM) | 128 | – | – | – | 0.031 (≈ 0.0624 µM) | 256 (≈ 516 µM) | – | – | – | – | – |
| C[C@@H](O)[C@H]1C(=O)N2C(C(=O)O)=C(SCCNC=N)C[C@H]12 [IMIPENEM ANHYDROUS] | – | 2 (≈ 6.68 µM) | – | 5.6 ×10⁴ /M/s | – | – | 0.063 (≈ 0.21 µM) | 4 (≈ 13.4 µM) | – | – | – | – | – |
| C[C@@H](O)[C@H]1C(=O)N2C(C(=O)O)=C(S[C@@H]3CN[C@H](C(=O)N(C)C)C3)[C@H](C)[C@H]12 [MEROPENEM] | 0.004 (≈ 0.0104 µM) | 4 (≈ 10.4 µM) | 4 | 3.3 ×10⁴ /M/s | 12 | 0.4 | 0.004 (≈ 0.0104 µM) | 4 (≈ 10.4 µM) | – | – | – | – | – |
| CO[C@@]1(NC(=O)C(C(=O)O)c2ccc(O)cc2)C(=O)N2C(C(=O)O)=C(CSc3nnnn3C)CO[C@@H]21 (some centres undefined) [MOXALACTAM] | 0.031 (≈ 0.0596 µM) | 256 (≈ 492 µM) | > 512 | 3.9 ×10⁷ /M/s | 71 | 2790 | 0.063 (≈ 0.121 µM) | > 512 | – | – | – | – | – |
| CCN1CCN(C(=O)N[C@@H](C(=O)N[C@@H]2C(=O)N3[C@@H]2SC(C)(C)[C@@H]3C(=O)O)c2ccccc2)C(=O)C1=O [PIPERACILLIN] | 0.25 (≈ 0.483 µM) | 4 (≈ 7.73 µM) | 4 | – | – | – | 2 (≈ 3.86 µM) | 16 (≈ 30.9 µM) | – | – | – | – | – |
| CC1(C)S[C@@H]2[C@H](NC(=O)[C@H](C(=O)O)c3ccsc3)C(=O)N2[C@H]1C(=O)O [TICARCILLIN] | 2 (≈ 5.2 µM) | > 512 | 512 | – | – | – | 2 (≈ 5.2 µM) | > 512 | 512 | 4 | > 512 | 2 | 512 |
